Laboratory results taken from ChEMBL document CHEMBL1152849, “Design, synthesis and AChE inhibitory activity of indanone and aurone derivatives” (Eur J Med Chem, 2009).

How the values were obtained:
Butyrylcholinesterase = Butyrylcholinesterase (Rattus norvegicus, UniProt Q9JKC1); assay: Inhibition of BChE in rat serum after 15 mins by modified Ellman method; type: cell-free
Acetylcholinesterase = biological target: T1, Acetylcholinesterase (Rattus norvegicus, UniProt P37136); assay: Inhibition of AChE in rat cortex after 15 mins by modified Ellman method
T1 sequence (P37136 whole entry): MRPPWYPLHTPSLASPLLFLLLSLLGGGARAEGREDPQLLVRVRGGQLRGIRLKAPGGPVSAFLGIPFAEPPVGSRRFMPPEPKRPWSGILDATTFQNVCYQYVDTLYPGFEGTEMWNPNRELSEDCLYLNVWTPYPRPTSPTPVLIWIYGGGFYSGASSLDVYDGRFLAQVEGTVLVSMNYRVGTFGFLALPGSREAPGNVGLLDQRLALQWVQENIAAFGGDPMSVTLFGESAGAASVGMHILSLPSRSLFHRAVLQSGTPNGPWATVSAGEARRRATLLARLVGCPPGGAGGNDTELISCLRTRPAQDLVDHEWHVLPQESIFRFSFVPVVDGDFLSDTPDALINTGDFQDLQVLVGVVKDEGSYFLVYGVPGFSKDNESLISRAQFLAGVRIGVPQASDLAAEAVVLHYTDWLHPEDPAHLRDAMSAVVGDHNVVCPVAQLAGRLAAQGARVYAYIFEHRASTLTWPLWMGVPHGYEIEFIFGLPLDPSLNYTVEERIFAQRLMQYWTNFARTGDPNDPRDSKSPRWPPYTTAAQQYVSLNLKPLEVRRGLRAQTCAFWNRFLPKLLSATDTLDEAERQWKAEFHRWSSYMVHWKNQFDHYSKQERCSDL

Mus musculus [1] = assay: Cognitive enhancing effect against scopolamine-induced acquisition memory deficit in mouse assessed as escape latency at 2 mg/kg, intragastric gavage after 24 hrs by step-down passive avoidance test; type: functional
Outline: (§1)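 Step-down passive avoidance in mice, 10 per group. In training, each mouse was placed on the platform and its latency to step down onto the grid with all four paws was recorded. It was shocked immediately on stepping down, and the session lasted 3 min. Memory was scored as step-down errors (times) and escape latency (s), each given as mean ± deviation.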

Mus musculus [2] = assay: Cognitive enhancing effect against scopolamine-induced acquisition memory deficit in mouse assessed as times of step-down at 5 mg/kg, intragastric gavage after 24 hrs by step-down passive avoidance test; type: functional; outline: as §1
Mus musculus [3] = assay: Cognitive enhancing effect against scopolamine-induced acquisition memory deficit in mouse assessed as escape latency at 10 mg/kg, intragastric gavage after 24 hrs by step-down passive avoidance test; type: functional; outline: as §1
Mus musculus [4] = assay: Cognitive enhancing effect against scopolamine-induced acquisition memory deficit in mouse assessed as times of step-down at 2 mg/kg, intragastric gavage after 24 hrs by step-down passive avoidance test; type: functional; outline: as §1
Mus musculus [5] = assay: Cognitive enhancing effect against scopolamine-induced acquisition memory deficit in mouse assessed as escape latency at 5 mg/kg, intragastric gavage after 24 hrs by step-down passive avoidance test; type: functional; outline: as §1
Mus musculus [6] = assay: Cognitive enhancing effect against scopolamine-induced acquisition memory deficit in mouse assessed as times of step-down at 10 mg/kg, intragastric gavage after 24 hrs by step-down passive avoidance test; type: functional; outline: as §1

Sequence of Butyrylcholinesterase (Q9JKC1 whole entry): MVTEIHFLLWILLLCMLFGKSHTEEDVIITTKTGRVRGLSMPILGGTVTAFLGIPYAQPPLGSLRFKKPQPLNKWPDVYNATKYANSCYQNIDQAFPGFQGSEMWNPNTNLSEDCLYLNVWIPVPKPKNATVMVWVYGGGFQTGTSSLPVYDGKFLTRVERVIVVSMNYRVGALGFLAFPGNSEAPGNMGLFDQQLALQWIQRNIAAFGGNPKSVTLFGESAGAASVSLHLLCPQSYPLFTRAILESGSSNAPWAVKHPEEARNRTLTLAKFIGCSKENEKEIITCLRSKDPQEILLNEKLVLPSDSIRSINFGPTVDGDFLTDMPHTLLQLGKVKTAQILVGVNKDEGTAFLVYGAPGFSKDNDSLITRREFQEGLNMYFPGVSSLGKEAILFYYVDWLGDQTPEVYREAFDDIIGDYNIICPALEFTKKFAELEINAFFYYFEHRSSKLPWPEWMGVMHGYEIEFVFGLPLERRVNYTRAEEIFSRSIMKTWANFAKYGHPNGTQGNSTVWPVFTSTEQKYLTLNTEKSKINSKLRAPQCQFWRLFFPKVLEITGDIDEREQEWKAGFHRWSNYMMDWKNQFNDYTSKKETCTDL

| SMILES | IC50 (Butyrylcholinesterase) | IC50 (Acetylcholinesterase) | further results |
| --- | --- | --- | --- |
| COc1cc2c(cc1OC)C(=O)/C(=C/c1ccc(CN3CCCC3)cc1)O2 | 36.4 µM | 0.16 µM | – |
| COc1cc2c(cc1OC)C(=O)/C(=C/c1cccc(CN(C)C)c1)C2 | 89.3 µM | 2.14 µM | – |
| COc1cc2c(cc1OC)C(=O)/C(=C/c1ccc(CN(C)C)cc1)C2 | 315 µM | 0.42 µM | – |
| CCN(C)Cc1cccc(/C=C2\Cc3cc(OC)c(OC)cc3C2=O)c1 | 36.8 µM | 0.49 µM | – |
| CCN(C)Cc1ccc(/C=C2\Cc3cc(OC)c(OC)cc3C2=O)cc1 | 20.1 µM | 0.27 µM | – |
| CCN(C)Cc1cccc(/C=C2\Oc3cc(OC)c(OC)cc3C2=O)c1 | 23.6 µM | 0.7 µM | – |
| CCN(CC)Cc1ccc(/C=C2\Oc3cc(OC)c(OC)cc3C2=O)cc1 | 47.9 µM | 0.14 µM | – |
| CCN(CC)Cc1ccc(/C=C2\Cc3cc(OC)c(OC)cc3C2=O)cc1 | 82 µM | 0.035 µM | Activity (Mus musculus [1]): 47 s; Activity (Mus musculus [2]): 2; Activity (Mus musculus [3]): 60 s; Activity (Mus musculus [4]): 2.67; Activity (Mus musculus [5]): 55 s; Activity (Mus musculus [6]): 1.6 |
| COc1cc2c(cc1OC)C(=O)/C(=C/c1cccc(CN3CCCC3)c1)C2 | 41.6 µM | 0.24 µM | – |
| COc1cc2c(cc1OC)C(=O)/C(=C/c1ccc(CN3CCCC3)cc1)C2 | 26.6 µM | 0.045 µM | – |
| COc1cc2c(cc1OC)C(=O)C(Cc1cccc(CN3CCCCC3)c1)C2 (stereo not drawn) | 70.4 µM | 0.66 µM | – |
| CCN(C)Cc1cccc(CC2Oc3cc(OC)c(OC)cc3C2=O)c1 (stereo not drawn) | 25.9 µM | 1.54 µM | – |
| CCN(CC)Cc1cccc(CC2Cc3cc(OC)c(OC)cc3C2=O)c1 (stereo not drawn) | 32 µM | 1.48 µM | – |
| CCN(CC)Cc1ccc(CC2Cc3cc(OC)c(OC)cc3C2=O)cc1 (stereo not drawn) | 11.7 µM | 0.29 µM | – |
| COc1cc2c(cc1OC)C(=O)C(Cc1cccc(CN3CCCCC3)c1)O2 (stereo not drawn) | 98.1 µM | 0.24 µM | – |
| CCN(CC)Cc1cccc(CC2Oc3cc(OC)c(OC)cc3C2=O)c1 (stereo not drawn) | 38.2 µM | 1.07 µM | – |
| CCN(CC)Cc1ccc(CC2Oc3cc(OC)c(OC)cc3C2=O)cc1 (stereo not drawn) | 16.4 µM | 0.44 µM | – |

| SMILES | IC50 (Butyrylcholinesterase) | IC50 (Acetylcholinesterase) | further results |
| --- | --- | --- | --- |
| COc1cc2c(cc1OC)C(=O)C(Cc1cccc(CN3CCCC3)c1)C2 (stereo not drawn) | 42.2 µM | 2.58 µM | – |
| COc1cc2c(cc1OC)C(=O)C(Cc1ccc(CN3CCCC3)cc1)C2 (stereo not drawn) | 33.2 µM | 0.15 µM | – |
| CCN(C)Cc1ccc(CC2Cc3cc(OC)c(OC)cc3C2=O)cc1 (stereo not drawn) | 34.5 µM | 0.38 µM | – |
| COc1cc2c(cc1OC)C(=O)C(Cc1cccc(CN(C)C)c1)C2 (stereo not drawn) | 25.2 µM | 3.74 µM | – |
| COc1cc2c(cc1OC)C(=O)C(Cc1ccc(CN(C)C)cc1)C2 (stereo not drawn) | 40.7 µM | – | – |
| COc1cc2c(cc1OC)C(=O)/C(=C/c1cccc(CN3CCCCC3)c1)C2 | 55.2 µM | 0.16 µM | – |
| COc1cc2c(cc1OC)C(=O)/C(=C/c1cccc(CN3CCCCC3)c1)O2 | 45 µM | 0.082 µM | – |
| CCN(CC)Cc1cccc(/C=C2\Oc3cc(OC)c(OC)cc3C2=O)c1 | 65.1 µM | 1.18 µM | – |
| COc1cc2c(cc1OC)C(=O)/C(=C/c1ccc(CN3CCCCC3)cc1)C2 | 84.6 µM | 0.1 µM | – |
| COc1cc2c(cc1OC)C(=O)C(Cc1ccc(CN3CCCC3)cc1)O2 (stereo not drawn) | 49.8 µM | 0.62 µM | – |
| COc1cc2c(cc1OC)C(=O)C(Cc1cccc(CN3CCCC3)c1)O2 (stereo not drawn) | 57.6 µM | 7.02 µM | – |
| COc1cc2c(cc1OC)C(=O)C(Cc1ccc(CN3CCCCC3)cc1)C2 (stereo not drawn) | 48.3 µM | 0.12 µM | – |
| CCN(C)Cc1cccc(CC2Cc3cc(OC)c(OC)cc3C2=O)c1 (stereo not drawn) | 18.5 µM | 0.69 µM | – |
| CCN(CC)Cc1cccc(/C=C2\Cc3cc(OC)c(OC)cc3C2=O)c1 | 71 µM | 0.44 µM | – |
| COc1cc2c(cc1OC)C(=O)/C(=C/c1cccc(CN3CCCC3)c1)O2 | 72 µM | 0.29 µM | – |
| COc1cc2c(cc1OC)C(=O)C(CC1CCN(Cc3ccccc3)CC1)C2 (stereo not drawn) [DONEPEZIL] | – | – | Activity (Mus musculus [1]): 75 s; Activity (Mus musculus [4]): 1.9 |
| CCN(C)C(=O)Oc1cccc([C@H](C)N(C)C)c1 [RIVASTIGMINE] | – | – | Activity (Mus musculus [1]): 73 s; Activity (Mus musculus [4]): 2 |
